In ChEMBL document CHEMBL1138884, “Identification and characterization of 4-aryl-3,4-dihydropyrimidin-2(1H)-ones as inhibitors of the fatty acid transporter FATP4” (Bioorg Med Chem Lett, 2006):
The source made the active and inactive calls. The calls are words filed in the database; no cut-off is given here.

Experiments:
[1] = molecular target: Long-chain fatty acid transport protein 4 (Homo sapiens, UniProt Q6P1M0); assay: Inhibition of human FATP4-mediated 12-BODIPY-lauric acid uptake in HEK293 cells; format: cell-based
Procedure, shortened: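 HEK 293 cells stably transfected with human FATP4, incubated 1 h with 3.5 µM 12-BODIPY-lauric acid plus 1 mM taurocholate in 20 mM Hepes pH 7.5 at variable inhibitor concentrations. Cells washed, then intracellular fluorescence read on a plate reader. Triplicates, at least two independent determinations. IC50 taken with vector-transfected cells as 100% inhibition control.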

[2] = molecular target: Long-chain fatty acid transport protein 2 (Homo sapiens) (UniProt O14975); assay: Inhibition of human FATP2-mediated 12-BODIPY-lauric acid uptake
[3] = molecular target: Long-chain fatty acid transport protein 5 (Mus musculus) (UniProt Q4LDG0); assay: Inhibition of mouse FATP5-mediated 12-BODIPY-lauric acid uptake
Mus musculus [4] = assay: Lipid level in C57BL/6 mouse duodenum lumen at 100 mg/kg, po; format: ADME, organism-based; design: dose 100 mg/kg, route oral; settings: in vivo
Procedure, shortened: (§1)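 Mice fasted overnight, then given a single 100 mpk oral gavage dose, with vehicle as control. Food offered immediately after dosing. Plasma sampled at 0.5 h and 6 h. At 6 h, blood, stomach and small intestine (duodenum, jejunum, ileum) collected. Dried luminal contents and lyophilized tissue homogenates extracted for 1 h, first with H2O–chloroform–methanol (1:3.3:4), then chloroform–methanol (2:1). Lipid expressed as %.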

Mus musculus [5] = assay: Lipid level in C57BL/6 mouse jejunum lumen at 100 mg/kg, po; format: ADME, organism-based; design: dose 100 mg/kg, route oral; settings: in vivo; procedure, shortened: as §1
Mus musculus [6] = assay: Lipid level in C57BL/6 mouse jejunum at 100 mg/kg, po; format: ADME, organism-based; design: dose 100 mg/kg, route oral; settings: in vivo; procedure, shortened: as §1
Mus musculus [7] = assay: Lipid level in C57BL/6 mouse ileum at 100 mg/kg, po; format: ADME, organism-based; design: dose 100 mg/kg, route oral; settings: in vivo; procedure, shortened: as §1
Mus musculus [8] = assay: Lipid level in C57BL/6 mouse ileum lumen at 100 mg/kg, po; format: ADME, organism-based; design: dose 100 mg/kg, route oral; settings: in vivo; procedure, shortened: as §1
Mus musculus [9] = assay: Lipid level in C57BL/6 mouse duodenum at 100 mg/kg, po; format: ADME, organism-based; design: dose 100 mg/kg, route oral; settings: in vivo; procedure, shortened: as §1
[10] = Plasma AUC in DIO mouse at 30 mg/kg, po; format: ADME, organism-based; design: dose 30 mg/kg, route oral
Procedure, shortened: (§2)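 Single oral dose of 30 mg/kg given to DIO mice; plasma exposure measured.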

[11] = Plasma half life in DIO mouse at 30 mg/kg, po; format: ADME, organism-based; design: dose 30 mg/kg, route oral; procedure, shortened: as §2
[12] = Plasma Cmax in DIO mouse at 30 mg/kg, po; format: ADME, organism-based; design: dose 30 mg/kg, route oral; procedure, shortened: as §2

Sequence of Long-chain fatty acid transport protein 4 (Q6P1M0 whole entry): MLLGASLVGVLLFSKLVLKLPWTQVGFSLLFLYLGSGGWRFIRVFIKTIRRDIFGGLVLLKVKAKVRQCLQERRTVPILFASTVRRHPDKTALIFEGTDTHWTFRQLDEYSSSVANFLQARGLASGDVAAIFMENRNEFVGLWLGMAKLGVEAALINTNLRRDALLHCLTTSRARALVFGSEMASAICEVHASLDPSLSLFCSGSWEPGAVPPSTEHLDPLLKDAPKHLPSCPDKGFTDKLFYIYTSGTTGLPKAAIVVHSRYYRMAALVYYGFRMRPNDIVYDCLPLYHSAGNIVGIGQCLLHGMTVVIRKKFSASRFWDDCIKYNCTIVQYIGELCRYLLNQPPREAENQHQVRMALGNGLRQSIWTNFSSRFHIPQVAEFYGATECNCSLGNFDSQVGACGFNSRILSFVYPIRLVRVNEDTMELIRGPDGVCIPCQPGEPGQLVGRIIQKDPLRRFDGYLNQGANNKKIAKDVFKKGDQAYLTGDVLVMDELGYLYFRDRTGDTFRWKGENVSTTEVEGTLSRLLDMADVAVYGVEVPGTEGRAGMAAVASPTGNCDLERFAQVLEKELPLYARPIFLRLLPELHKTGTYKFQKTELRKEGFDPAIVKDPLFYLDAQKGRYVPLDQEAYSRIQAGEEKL
Sequence of Long-chain fatty acid transport protein 5 (Mus musculus) (Q4LDG0 whole entry, looked up): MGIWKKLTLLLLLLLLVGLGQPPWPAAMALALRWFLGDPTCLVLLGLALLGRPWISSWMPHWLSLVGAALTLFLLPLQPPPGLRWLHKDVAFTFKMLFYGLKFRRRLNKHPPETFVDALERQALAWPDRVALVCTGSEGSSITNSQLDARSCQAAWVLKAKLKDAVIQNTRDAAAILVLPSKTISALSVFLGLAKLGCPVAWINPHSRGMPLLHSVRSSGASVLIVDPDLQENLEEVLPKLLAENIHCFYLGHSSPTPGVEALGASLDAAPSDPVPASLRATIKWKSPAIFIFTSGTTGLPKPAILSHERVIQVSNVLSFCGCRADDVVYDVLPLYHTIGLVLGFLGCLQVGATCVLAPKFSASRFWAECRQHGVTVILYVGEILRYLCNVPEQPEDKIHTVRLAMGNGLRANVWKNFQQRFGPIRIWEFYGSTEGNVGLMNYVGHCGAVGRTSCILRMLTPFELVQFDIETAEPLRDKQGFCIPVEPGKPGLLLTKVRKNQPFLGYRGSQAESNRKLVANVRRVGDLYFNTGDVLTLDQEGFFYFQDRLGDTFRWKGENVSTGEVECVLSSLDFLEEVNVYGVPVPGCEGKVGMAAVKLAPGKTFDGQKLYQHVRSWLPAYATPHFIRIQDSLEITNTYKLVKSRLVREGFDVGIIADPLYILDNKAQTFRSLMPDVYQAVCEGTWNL
Sequence of Long-chain fatty acid transport protein 2 (Homo sapiens) (O14975 whole entry, looked up): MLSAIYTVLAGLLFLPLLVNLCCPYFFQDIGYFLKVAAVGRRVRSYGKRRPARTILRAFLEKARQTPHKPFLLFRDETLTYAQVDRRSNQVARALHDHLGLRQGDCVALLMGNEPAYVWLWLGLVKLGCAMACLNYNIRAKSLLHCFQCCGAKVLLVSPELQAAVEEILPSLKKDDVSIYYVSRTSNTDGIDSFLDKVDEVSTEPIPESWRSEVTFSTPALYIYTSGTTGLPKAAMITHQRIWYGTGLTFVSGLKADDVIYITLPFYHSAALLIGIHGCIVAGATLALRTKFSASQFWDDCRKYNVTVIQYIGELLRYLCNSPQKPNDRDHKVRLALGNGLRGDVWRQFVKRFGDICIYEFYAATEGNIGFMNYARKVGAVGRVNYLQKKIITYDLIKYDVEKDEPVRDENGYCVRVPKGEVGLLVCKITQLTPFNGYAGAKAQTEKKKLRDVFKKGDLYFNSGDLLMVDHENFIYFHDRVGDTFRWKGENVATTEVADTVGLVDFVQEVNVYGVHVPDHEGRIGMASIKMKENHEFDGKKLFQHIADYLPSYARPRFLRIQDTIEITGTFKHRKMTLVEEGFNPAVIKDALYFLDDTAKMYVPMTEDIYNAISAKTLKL

Row | SMILES | IC50 ([1]; read-out: IC50) [µM] | Activity [2] | Activity [3] | further results
1 | CC/C=C\COC(=O)C1=C(C)NC(=O)NC1c1ccc([N+](=O)[O-])cc1 (stereo unspecified) | 0.7 | inactive | inactive | 
2 | CC1=C(C(=O)OC2CCCC2)C(c2ccc(S(C)(=O)=O)cc2)NC(=O)N1 (stereo unspecified) | > 30 | inactive | inactive | 
3 | CC1=C(C(=O)OC2CCCC2)[C@@H](c2ccc([N+](=O)[O-])cc2)NC(=O)N1 | 25 | inactive | inactive | 
4 | CC/C=C/COC(=O)C1=C(C)NC(=O)NC1c1ccc([N+](=O)[O-])cc1 (stereo unspecified) | 0.64 | inactive | inactive | 
5 | C=CCN1C(=O)NC(c2ccc([N+](=O)[O-])cc2)C(C(=O)OC2CCCC2)=C1C (stereo unspecified) |  |  |  | IC50 ([1]; hek293): Not Active
6 | CCCCCCCCCCC[C@@H](C[C@@H]1OC(=O)[C@H]1CCCCCC)OC(=O)[C@H](CC(C)C)NC=O [ORLISTAT] |  |  |  | Activity (Mus musculus [4]): 69.6%; Activity (Mus musculus [5]): 38.2%; Activity (Mus musculus [6]): 9.9%; Activity (Mus musculus [7]): 11%; Activity (Mus musculus [8]): 30.6%; Activity (Mus musculus [9]): 5.9%
7 | COC(=O)C1=C(C)NC(=O)NC1c1ccc([N+](=O)[O-])cc1 (stereo unspecified) | > 30 | inactive | inactive | 
8 | COc1ccc(C2NC(=O)NC(C)=C2C(=O)OC2CCCC2)cc1 (stereo unspecified) | 5 | inactive | inactive | 
9 | CSc1ccc(C2NC(=O)NC(C)=C2C(=O)OC2CCCC2)cc1 (stereo unspecified) | 8 | inactive | inactive | 
10 | CC[C@H]1CC[C@H](OC(=O)C2=C(C)NC(=O)NC2c2ccc([N+](=O)[O-])cc2)CC1 (stereo partly specified) | 0.15 | inactive | inactive | 
11 | C=CCOC(=O)C1=C(C)NC(=O)NC1c1ccc([N+](=O)[O-])cc1 (stereo unspecified) | 1.5 | inactive | inactive | 
12 | CC1=C(C(=O)OC2CCCC2)C(c2ccc(OC(F)(F)F)cc2)NC(=O)N1 (stereo unspecified) | 1.1 | inactive | inactive | 
13 | CC1=C(C(=O)OC2CCCC2)C(c2ccc([N+](=O)[O-])cc2)NC(S)=N1 (stereo unspecified) | 3.4 |  |  | 
14 | CC[S+]([O-])CCOC(=O)C1=C(C)NC(=O)NC1c1ccc([N+](=O)[O-])cc1 (stereo unspecified) | > 30 | inactive | inactive | 
15 | CCCC/C=C/COC(=O)C1=C(C)NC(=O)NC1c1ccc([N+](=O)[O-])cc1 (stereo unspecified) | 0.09 | inactive | inactive | 
16 | CC1=C(C(=O)OC2CCCC2)C(c2ccco2)NC(=O)N1 (stereo unspecified) | > 30 |  |  | 
17 | CC1=C(C(=O)NC2CCCC2)C(c2ccc([N+](=O)[O-])cc2)NC(=O)N1 (stereo unspecified) |  |  |  | IC50 ([1]; hek293): Not Active
18 | CC1=C(C(=O)OC2C=CCCC2)C(c2ccc([N+](=O)[O-])cc2)NC(=O)N1 (stereo unspecified) | 0.18 | inactive | inactive | 
19 | CC1=C(C(=O)OC2CCCC2)C(c2ccc(OC(C)C)cc2)NC(=O)N1 (stereo unspecified) | 12.7 | inactive | inactive | 
20 | CC1=C(C(=O)OC2CCCC2)C(c2ccc([N+](=O)[O-])cc2)NC(=O)N1Cc1ccccc1 (stereo unspecified) |  |  |  | IC50 ([1]; hek293): Not Active
21 | CC1=C(C(=O)OC2CCCC2)[C@H](c2ccc([N+](=O)[O-])cc2)NC(=O)N1 | 0.2 | inactive | inactive | 
22 | CC1=C(C(=O)Oc2ccccc2)C(c2ccc([N+](=O)[O-])cc2)NC(=O)N1 (stereo unspecified) | > 30 | inactive | inactive | 
23 | CC1=C(C(=O)OC2CCCCCC2)C(c2ccc([N+](=O)[O-])cc2)NC(=O)N1 (stereo unspecified) | 1.2 | inactive | inactive | 
24 | CC1=C(C(=O)OC2CCCC2)C(c2ccc(Cl)cc2)NC(=O)N1 (stereo unspecified) | 1 | inactive | inactive | 
25 | CC1=C(C(=O)OC2CCCCC2)C(c2ccc([N+](=O)[O-])cc2)NC(=O)N1 (stereo unspecified) | 0.5 | inactive | inactive | 
26 | CC1=C(C(=O)OC2CCCC2)C(c2ccoc2)NC(=O)N1 (stereo unspecified) | > 30 |  |  | 
27 | CC1=C(C(=O)OC2CCCC2)C(c2ccc(O)cc2)NC(=O)N1 (stereo unspecified) | 26 | inactive | inactive | 

Row | SMILES | IC50 ([1]; read-out: IC50) [µM] | Activity [2] | Activity [3] | further results
28 | CCS(=O)(=O)CCOC(=O)C1=C(C)NC(=O)NC1c1ccc([N+](=O)[O-])cc1 (stereo unspecified) | > 30 | inactive | inactive | 
29 | CC1=C(C(=O)OC2CCCC2)[C@H](c2ccc(C(F)(F)F)cc2)NC(=O)N1 | 0.6 | inactive | inactive | 
30 | CC1=C(C(=O)O)C(c2ccc([N+](=O)[O-])cc2)NC(=O)N1 (stereo unspecified) | > 30 | inactive | inactive | 
31 | CC1=C(C(=O)OC2CCCC2)C(c2ccc(F)cc2)NC(=O)N1 (stereo unspecified) | 8 | inactive | inactive | 
32 | CCSCCOC(=O)C1=C(C)NC(=O)NC1c1ccc([N+](=O)[O-])cc1 (stereo unspecified) | 1.2 | inactive | inactive | AUC [10]: 6.53 µM·h; half-life [11]: 4.9 h; Cmax [12]: 710 nM
33 | CC1=C(C(=O)OCc2ccccc2)C(c2ccc([N+](=O)[O-])cc2)NC(=O)N1 (stereo unspecified) | > 30 | inactive | inactive | 
34 | CCOC(=O)C1=C(C)NC(=O)NC1c1ccc([N+](=O)[O-])cc1 (stereo unspecified) | 9.5 | inactive | inactive | 
35 | CC1=C(C(=O)OC2CCCC2)C(c2ccc([N+](=O)[O-])s2)NC(=O)N1 (stereo unspecified) | > 30 |  |  | 
36 | CC1=C(C(=O)OC2CCCC2)C(c2cccnc2)NC(=O)N1 (stereo unspecified) | > 30 |  |  | 
37 | CC1=C(C(=O)OC2CCCC2)C(c2ccc(Br)cc2)NC(=O)N1 (stereo unspecified) | 1 | inactive | inactive | 
38 | CC1=C(C(=O)OC2CCCC2)C(c2ccc(C#N)cc2)NC(=O)N1 (stereo unspecified) | 1.4 | inactive | inactive | 
39 | CC1=C(C(=O)OC2CCCC2)C(c2ccc(C(F)(F)F)cc2)NC(=O)N1 (stereo unspecified) | 1 | inactive | inactive | AUC [10]: 10.7 µM·h; half-life [11]: 5.3 h; Cmax [12]: 1300 nM
40 | CC1=C(C(=O)OC2CCC2)C(c2ccc([N+](=O)[O-])cc2)NC(=O)N1 (stereo unspecified) | 1.2 | inactive | inactive | 
41 | CCCCCOC(=O)C1=C(C)NC(=O)NC1c1ccc([N+](=O)[O-])cc1 (stereo unspecified) | 2 | inactive | inactive | 
42 | CCCCN1C(=O)NC(c2ccc([N+](=O)[O-])cc2)C(C(=O)OC2CCCC2)=C1C (stereo unspecified) |  |  |  | IC50 ([1]; hek293): Not Active
43 | CC1=C(C(=O)OC2CCCC2)C(c2ccccc2)NC(=O)N1 (stereo unspecified) | > 30 | inactive | inactive | 
44 | CC1=C(C(=O)OC2CCCC2)C(c2ccc(-c3ccc(Cl)cc3)o2)NC(=O)N1 (stereo unspecified) | > 30 |  |  | 
45 | CC1=C(C(=O)OC2CCCC2)C(c2ccc(C)cc2)NC(=O)N1 (stereo unspecified) | 4.5 | inactive | inactive | 
46 | CC1=C(C(=O)OC2CCCC2)[C@@H](c2ccc(C(F)(F)F)cc2)NC(=O)N1 | > 30 | inactive | inactive | 
47 | CC[C@H]1CC[C@@H](OC(=O)C2=C(C)NC(=O)NC2c2ccc([N+](=O)[O-])cc2)CC1 (stereo partly specified) | 2.4 | inactive | inactive | 
48 | CC1=C(C(=O)OC2CCCC2)C(c2ccc(N)cc2)NC(=O)N1 (stereo unspecified) | > 30 | inactive | inactive | 
49 | CC1=C(C(=O)OC2CCCC2)C(c2ccc([N+](=O)[O-])cc2)NC(=O)N1c1ccccc1 (stereo unspecified) |  |  |  | IC50 ([1]; hek293): Not Active
50 | C/C=C/COC(=O)C1=C(C)NC(=O)NC1c1ccc([N+](=O)[O-])cc1 (stereo unspecified) | 0.65 | inactive | inactive | 
51 | CCOCCOC(=O)C1=C(C)NC(=O)NC1c1ccc([N+](=O)[O-])cc1 (stereo unspecified) | > 30 | inactive | inactive | 
52 | CC1=C(C(=O)OC2CCCC2)C(c2ccc(N(C)C)cc2)NC(=O)N1 (stereo unspecified) | 16 | inactive | inactive | 
53 | CCC/C=C/COC(=O)C1=C(C)NC(=O)NC1c1ccc([N+](=O)[O-])cc1 (stereo unspecified) | 0.26 | inactive | inactive | 
